From ChEMBL document CHEMBL3997782, “Methoxylated 2'-hydroxychalcones as antiparasitic hit compounds” (Eur J Med Chem, 2017)
pEC50: −log10 of the molar value.

Columns and labels:
[1] = system: Trypanosoma brucei brucei; experiment: Anti-parasitic activity against bloodstream form of Trypanosoma brucei brucei Lister 427 at 10 uM after 72 hrs by resazurin-based assay relative to control; assay type: functional; conditions: Lister 427, 72 h
Outline: (§1)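 Bloodstream-form T. brucei, modified resazurin-based viability assay. EC50 is the arithmetic mean of at least two independent determinations, each run in triplicate.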

[2] = Cytotoxicity against human THP1 cells by MTT assay; assay type: cell-based; conditions: THP-1 cells
Outline: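 THP-1 cells differentiated to macrophages with PMA, viability read by colorimetric MTT. CC50 and NOAEL are the arithmetic mean of at least two independent determinations, each run in triplicate.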

[3] = system: Trypanosoma cruzi; experiment: Anti-parasitic activity against Trypanosoma cruzi Y promastigotes infected in HG39 cells at 10 uM by qPCR analysis relative to control; assay type: functional, cell-based; conditions: in the assay text read “trypomastigotes” for “promastigotes”
Outline: (§2)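 Confluent HG39 cells (3 x 10^6 per well) infected at a 1:1 ratio with blood-derived T. cruzi Y strain trypomastigotes. Growth inhibition was read as parasite gDNA by TaqMan probe-based quantitative real-time PCR.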

[4] = Cytotoxicity against human A549 cells assessed as cell growth at 10 uM by Cell titer-Glo assay relative to control; assay type: cell-based; conditions: read-out: Activity
Outline: (§3)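 A549 and WI-38 cells grown in DMEM with 10% v/v FCS, streptomycin 100 µg/ml and penicillin G 100 U/ml. Cell number read as cellular ATP by CellTiter-Glo luminescence. Growth 60–100% scored non-cytotoxic, 0–60% cytostatic, below 0 cytotoxic.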

[5] = Cytotoxicity against human […] cells assessed as cell growth at 10 uM by Cell titer-Glo assay relative to control; assay type: cell-based; conditions: WI-38 cells, read-out: Activity; outline: as §3
[6] = system: 786-0; experiment: Mitochondrial toxicity in human 786-O cells at 10 uM by mitotracker red chloromethyl-Xrosamine staining based-uptake method relative to control; assay type: cell-based; conditions: 786-0, 10 µM
Outline: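 786-O renal carcinoma cells kept in RPMI-1640 with 2 mM glutamine, 10% v/v FCS, streptomycin 100 µg/ml and penicillin G 100 U/ml. Mitochondrial toxicity monitored by MitoTracker Red CMXRos uptake with high-content imaging.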

[7] = molecular target: Aurora kinase B (Homo sapiens, UniProt Q96GD4); experiment: Inhibition of N-terminal-GST-tagged recombinant full length human Aurora B expressed in baculovirus infected Sf9 cells at 10 uM using native Swine Myelin Basic Protein as substrate measured after 60 mins by ADP-Glo assay relative to control; conditions: probe native Swine Myelin Basic Protein
Outline: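 Aurora B kinase activity measured by ADP-Glo, which detects ADP formed through a coupled luciferase luminescence read-out.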

[8] = molecular target: hERG (KCNH2) (Homo sapiens, UniProt Q12809); experiment: Inhibition of human ERG at 10 uM by Tracer Red dye based fluorescence polarization assay relative to control; conditions: probe Tracer Red dye
[9] = molecular target: T1, CYP1A2 (Homo sapiens, UniProt P05177); experiment: Inhibition of human CYP1A2 expressed in baculovirus-infected insect cells at 10 uM using Luciferin-1A2 as substrate in presence of NADPH by P450-Glo luminescence assay relative to control; assay type: ADME; conditions: probe Luciferin-1A2
T1 sequence (P05177 whole entry): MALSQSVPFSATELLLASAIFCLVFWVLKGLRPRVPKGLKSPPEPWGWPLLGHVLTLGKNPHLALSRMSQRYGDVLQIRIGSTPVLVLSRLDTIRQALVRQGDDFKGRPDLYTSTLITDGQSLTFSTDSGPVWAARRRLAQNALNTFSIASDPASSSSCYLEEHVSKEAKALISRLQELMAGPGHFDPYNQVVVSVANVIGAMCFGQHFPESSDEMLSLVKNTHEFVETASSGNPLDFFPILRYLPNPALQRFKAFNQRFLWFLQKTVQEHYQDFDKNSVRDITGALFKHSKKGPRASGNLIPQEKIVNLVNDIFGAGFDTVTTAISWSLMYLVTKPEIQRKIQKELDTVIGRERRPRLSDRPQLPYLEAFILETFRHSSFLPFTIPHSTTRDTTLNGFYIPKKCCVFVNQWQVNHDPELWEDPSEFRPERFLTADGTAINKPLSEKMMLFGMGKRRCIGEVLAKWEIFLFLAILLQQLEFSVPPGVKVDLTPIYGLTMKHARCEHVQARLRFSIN
Outline: (§4)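 CYP enzymes as microsomal preparations from baculovirus-infected insect cells, run on the P450-Glo luminogenic substrate platform. A fall in light output indicates inhibition.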

[10] = molecular target: CYP2C9 (Homo sapiens, UniProt P11712); experiment: Inhibition of human CYP2C9 expressed in baculovirus-infected insect cells at 10 uM using Luciferin-H as substrate in presence of NADPH by P450-Glo luminescence assay relative to control; conditions: probe Luciferin-H
[11] = molecular target: CYP2C19 (Homo sapiens, UniProt P33261); experiment: Inhibition of human CYP2C19 expressed in baculovirus-infected insect cells at 10 uM using Luciferin-H EGE as substrate in presence of NADPH by P450-Glo luminescence assay relative to control; assay type: ADME; conditions: probe Luciferin-H EGE; outline: as §4
[12] = molecular target: CYP2D6 (Homo sapiens, UniProt P10635); experiment: Inhibition of human CYP2D6 expressed in baculovirus-infected insect cells at 10 uM using Luciferin-ME EGE as substrate in presence of NADPH by P450-Glo luminescence assay relative to control; assay type: ADME; conditions: probe Luciferin-ME EGE; outline: as §4
[13] = molecular target: CYP3A4 (Homo sapiens, UniProt P08684); experiment: Inhibition of human CYP3A4 expressed in baculovirus-infected insect cells at 10 uM using Luciferin-PFBE as substrate in presence of NADPH by P450-Glo luminescence assay relative to control; assay type: ADME; conditions: probe Luciferin-PFBE
[14] = Lipophilicity, log P of the compound; assay type: physicochemical; conditions: octanol/water
[15] = system: Trypanosoma brucei brucei; experiment: Anti-parasitic activity against bloodstream form of Trypanosoma brucei brucei Lister 427 after 72 hrs by resazurin-based assay; assay type: functional; conditions: Lister 427, 72 h; outline: as §1
[16] = Selectivity index, ratio of CC50 for human THP1 cells to EC50 for anti-parasitic activity against bloodstream form of Trypanosoma brucei brucei Lister 427; assay type: toxicity; conditions: THP-1 cells, read-out: Ratio CC50/EC50
Outline: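 SI = CC50 in PMA-differentiated THP-1 macrophages (MTT) divided by the antiparasitic EC50.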

[17] = system: Leishmania infantum; experiment: Anti-parasitic activity against Leishmania infantum amastigotes infected in human THP1 cells at 50 uM after 5 days by Giemsa staining based assay relative to control; assay type: functional, cell-based; conditions: THP-1, 120 h
Outline: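 Intracellular L. infantum amastigotes in host cells, imaged by high-content automated imaging. Host cell number, infected cells and parasites per infected cell were counted. Infection Ratio = infected cells / total cells.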

[18] = system: Trypanosoma cruzi; experiment: Anti-parasitic activity against Trypanosoma cruzi Y promastigotes infected in HG39 cells by qPCR analysis; assay type: functional, cell-based; conditions: in the assay text read “trypomastigotes” for “promastigotes”; outline: as §2

CYP3A4, sequence (P08684 whole entry): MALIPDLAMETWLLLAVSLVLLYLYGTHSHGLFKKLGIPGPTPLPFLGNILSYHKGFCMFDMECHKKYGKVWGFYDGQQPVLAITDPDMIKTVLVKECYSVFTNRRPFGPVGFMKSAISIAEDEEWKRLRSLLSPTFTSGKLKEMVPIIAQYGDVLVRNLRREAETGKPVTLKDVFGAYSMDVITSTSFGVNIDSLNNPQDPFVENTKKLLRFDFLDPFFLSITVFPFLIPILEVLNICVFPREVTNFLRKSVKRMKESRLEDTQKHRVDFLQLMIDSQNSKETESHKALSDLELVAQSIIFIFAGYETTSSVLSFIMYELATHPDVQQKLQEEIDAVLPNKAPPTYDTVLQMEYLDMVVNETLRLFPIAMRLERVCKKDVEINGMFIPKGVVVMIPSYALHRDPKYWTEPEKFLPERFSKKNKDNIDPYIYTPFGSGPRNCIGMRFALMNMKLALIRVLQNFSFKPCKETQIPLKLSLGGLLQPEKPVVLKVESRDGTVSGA
CYP2C19, sequence (P33261 whole entry): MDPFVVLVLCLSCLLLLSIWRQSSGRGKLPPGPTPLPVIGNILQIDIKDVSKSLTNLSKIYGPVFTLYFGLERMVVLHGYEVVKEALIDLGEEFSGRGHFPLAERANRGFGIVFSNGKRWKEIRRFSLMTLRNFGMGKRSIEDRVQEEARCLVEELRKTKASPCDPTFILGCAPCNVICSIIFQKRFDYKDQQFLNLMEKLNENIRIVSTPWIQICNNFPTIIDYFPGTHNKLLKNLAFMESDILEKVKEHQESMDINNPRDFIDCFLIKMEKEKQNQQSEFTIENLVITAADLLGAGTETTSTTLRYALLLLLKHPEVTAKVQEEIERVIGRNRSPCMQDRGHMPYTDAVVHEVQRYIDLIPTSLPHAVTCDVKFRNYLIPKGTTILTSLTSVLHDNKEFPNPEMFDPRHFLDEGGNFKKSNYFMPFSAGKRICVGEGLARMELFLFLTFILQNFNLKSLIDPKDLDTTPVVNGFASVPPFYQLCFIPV
CYP2D6, sequence (P10635 whole entry): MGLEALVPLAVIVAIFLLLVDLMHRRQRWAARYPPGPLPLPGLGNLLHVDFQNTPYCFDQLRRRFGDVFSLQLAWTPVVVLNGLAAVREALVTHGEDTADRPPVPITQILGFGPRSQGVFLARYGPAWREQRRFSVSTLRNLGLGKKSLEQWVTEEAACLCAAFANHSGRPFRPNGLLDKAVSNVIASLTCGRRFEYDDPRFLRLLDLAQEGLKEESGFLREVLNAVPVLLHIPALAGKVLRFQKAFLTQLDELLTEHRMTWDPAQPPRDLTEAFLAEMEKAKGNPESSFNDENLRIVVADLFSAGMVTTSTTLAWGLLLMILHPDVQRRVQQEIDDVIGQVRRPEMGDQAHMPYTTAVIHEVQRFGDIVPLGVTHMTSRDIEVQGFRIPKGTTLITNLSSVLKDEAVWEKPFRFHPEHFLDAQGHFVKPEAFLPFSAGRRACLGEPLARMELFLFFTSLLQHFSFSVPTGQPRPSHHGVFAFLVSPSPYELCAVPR
CYP2C9, sequence (P11712 whole entry): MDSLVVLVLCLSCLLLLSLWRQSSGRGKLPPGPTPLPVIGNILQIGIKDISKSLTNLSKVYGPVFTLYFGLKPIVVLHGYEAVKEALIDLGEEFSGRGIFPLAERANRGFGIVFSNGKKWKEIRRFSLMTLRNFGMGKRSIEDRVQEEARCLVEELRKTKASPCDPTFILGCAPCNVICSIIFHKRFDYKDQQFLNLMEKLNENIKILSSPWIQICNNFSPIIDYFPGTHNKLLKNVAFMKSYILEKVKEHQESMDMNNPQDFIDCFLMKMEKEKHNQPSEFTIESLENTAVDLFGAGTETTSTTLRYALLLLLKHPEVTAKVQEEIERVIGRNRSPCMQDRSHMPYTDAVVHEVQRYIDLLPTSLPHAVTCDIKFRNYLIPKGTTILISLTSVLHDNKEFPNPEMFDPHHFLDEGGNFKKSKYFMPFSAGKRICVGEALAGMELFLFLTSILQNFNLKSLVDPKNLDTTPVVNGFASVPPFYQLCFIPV
hERG (KCNH2), sequence (Q12809 whole entry): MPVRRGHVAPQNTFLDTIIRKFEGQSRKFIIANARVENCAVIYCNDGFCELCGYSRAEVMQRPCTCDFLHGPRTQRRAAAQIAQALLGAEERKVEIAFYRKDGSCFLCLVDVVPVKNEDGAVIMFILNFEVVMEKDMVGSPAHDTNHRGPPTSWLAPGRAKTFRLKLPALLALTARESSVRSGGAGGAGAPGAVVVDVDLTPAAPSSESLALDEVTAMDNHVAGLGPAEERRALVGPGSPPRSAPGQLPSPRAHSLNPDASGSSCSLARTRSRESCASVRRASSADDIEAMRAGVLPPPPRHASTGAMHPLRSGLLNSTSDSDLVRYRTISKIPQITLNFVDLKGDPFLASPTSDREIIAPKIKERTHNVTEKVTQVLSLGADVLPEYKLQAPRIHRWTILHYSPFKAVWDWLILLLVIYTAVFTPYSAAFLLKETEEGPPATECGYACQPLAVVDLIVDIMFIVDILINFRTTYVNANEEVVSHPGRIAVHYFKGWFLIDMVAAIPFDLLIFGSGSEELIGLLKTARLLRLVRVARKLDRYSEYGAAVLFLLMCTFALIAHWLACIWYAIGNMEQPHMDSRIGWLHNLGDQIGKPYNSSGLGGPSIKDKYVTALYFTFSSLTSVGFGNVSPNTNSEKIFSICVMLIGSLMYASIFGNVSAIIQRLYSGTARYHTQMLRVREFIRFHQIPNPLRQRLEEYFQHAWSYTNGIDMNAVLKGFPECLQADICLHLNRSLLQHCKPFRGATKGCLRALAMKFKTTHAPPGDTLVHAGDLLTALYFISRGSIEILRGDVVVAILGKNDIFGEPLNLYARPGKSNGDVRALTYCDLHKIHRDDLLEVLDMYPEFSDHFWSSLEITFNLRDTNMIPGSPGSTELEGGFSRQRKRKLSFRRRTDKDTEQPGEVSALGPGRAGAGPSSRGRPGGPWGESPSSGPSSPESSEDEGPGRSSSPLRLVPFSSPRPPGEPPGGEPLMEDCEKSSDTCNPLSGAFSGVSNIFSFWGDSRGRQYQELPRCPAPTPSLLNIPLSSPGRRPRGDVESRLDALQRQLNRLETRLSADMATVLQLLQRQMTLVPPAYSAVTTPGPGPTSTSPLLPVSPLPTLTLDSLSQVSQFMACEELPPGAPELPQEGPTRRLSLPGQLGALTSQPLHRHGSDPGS
Aurora kinase B, sequence (Q96GD4 whole entry): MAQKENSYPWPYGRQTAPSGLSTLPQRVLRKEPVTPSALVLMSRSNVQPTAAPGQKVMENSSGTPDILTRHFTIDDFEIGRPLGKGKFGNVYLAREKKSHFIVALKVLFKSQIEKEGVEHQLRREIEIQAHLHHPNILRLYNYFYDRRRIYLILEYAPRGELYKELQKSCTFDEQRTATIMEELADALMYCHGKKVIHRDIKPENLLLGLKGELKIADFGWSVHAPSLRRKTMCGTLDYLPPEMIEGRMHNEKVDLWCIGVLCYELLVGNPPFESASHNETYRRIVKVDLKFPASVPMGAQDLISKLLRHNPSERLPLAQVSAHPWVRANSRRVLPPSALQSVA

| Structure (SMILES) | inhibition at 1 h, 10 µM [7] [%] | inhibition at 10 µM [9] [%] | inhibition at 10 µM [10] [%] | inhibition at 10 µM [11] [%] | inhibition at 10 µM [12] [%] | inhibition at 10 µM [13] [%] | logP [14] | pEC50 [15] | pEC50 [18] | inhibition at 10 µM [1] [%] | CC50 [2] [µM] | inhibition at 10 µM [3] [%] | viability at 10 µM [4] [%] | viability at 10 µM [5] [%] | Activity [6] [%] | inhibition at 10 µM [8] [%] | selectivity ratio [16] | inhibition at 50 µM [17] [%] |
| --- | --- | --- | --- | --- | --- | --- | --- | --- | --- | --- | --- | --- | --- | --- | --- | --- | --- | --- |
| COc1cccc(-c2oc3ccccc3c(=O)c2O)c1 |  |  |  |  |  |  |  | 5.63 |  |  |  |  |  |  |  |  | 4 |  |
| COc1ccc2c(=O)c(O)c(-c3cc(OC)c(OC)c(OC)c3)oc2c1 |  |  |  |  |  |  |  | 5.93 |  |  |  |  |  |  |  |  | 17 |  |
| COc1ccc2oc(-c3ccc(OC)c(OC)c3)c(O)c(=O)c2c1 |  |  |  |  |  |  |  | 5.69 |  |  |  |  |  |  |  |  | 5 |  |
| COc1ccc(-c2oc3ccc(OC)cc3c(=O)c2O)cc1 |  |  |  |  |  |  |  | 4.70 |  |  |  |  |  |  |  |  | 1 |  |

The next lines start with results.

| inhibition at 1 h, 10 µM [7] [%] | inhibition at 10 µM [9] [%] | inhibition at 10 µM [10] [%] | inhibition at 10 µM [11] [%] | inhibition at 10 µM [12] [%] | inhibition at 10 µM [13] [%] | logP [14] | pEC50 [15] | pEC50 [18] | Structure (SMILES) | inhibition at 10 µM [1] [%] | CC50 [2] [µM] | inhibition at 10 µM [3] [%] | viability at 10 µM [4] [%] | viability at 10 µM [5] [%] | Activity [6] [%] | inhibition at 10 µM [8] [%] | selectivity ratio [16] | inhibition at 50 µM [17] [%] |
| --- | --- | --- | --- | --- | --- | --- | --- | --- | --- | --- | --- | --- | --- | --- | --- | --- | --- | --- |
| 107 | 39.6 | 21.7 | 34.2 | 47.7 | 5 | 3.88 |  |  | COc1ccc(/C=C/C(=O)c2ccc(OC)cc2O)cc1 | 18 | > 100 | 47 | 102 | 14.2 | 14.2 | 2.7 |  |  |
| -10.6 | 75.4 | 47.4 | 63.5 | 58 | -8.3 | 3.86 | 5.47 | > 5.00 | COc1cccc(/C=C/C(=O)c2ccc(OC)cc2O)c1 | 100 | > 25 | 74 | 110 | 63 | -2.9 | 13.6 | ≥ 7 | 21 |
| -10.4 | 36.2 | 10.7 | 50 | 92.7 | 2.4 | 3.53 |  | > 5.00 | COc1ccc(C(=O)/C=C/c2ccc(OC)c(OC)c2)c(O)c1 | 10 | > 100 | 48 | 98.8 | 128 | -5.8 | 3.5 |  | 10 |
| 92.1 | 52.8 | -25.6 | 74.9 | 17.1 | 11.8 | 3.51 | 5.47 |  | COc1ccc(C(=O)/C=C/c2c(OC)cccc2OC)c(O)c1 | 98 | > 100 | 0 | 48.2 | 0.1 | 0 | 18.8 | ≥ 29 |  |
| -15.1 | 84.2 | -31.7 | 69.6 | 52.2 | 14.3 | 3.87 | 5.68 |  | COc1cccc(/C=C/C(=O)c2cc(OC)ccc2O)c1 | 100 | > 25 | 28 | 116 | 87.5 | 13.4 | 17.6 | ≥ 12 | 14 |
| -10.1 | 60 | -26.9 | 21.4 | 93.7 | -2.7 | 3.52 |  |  | COc1ccc(O)c(C(=O)/C=C/c2ccc(OC)c(OC)c2)c1 | 15 | > 50 | 0 | 116 | 114 | -9.5 | 15.9 |  | 16 |
